Data as given in ChEMBL document CHEMBL4145690, “Rational Design and Structure Validation of a Novel Peptide Inhibitor of the Adenomatous-Polyposis-Coli (APC)-Rho-Guanine-Nucleotide-Exchange-Factor-4 (Asef) Interaction” (J Med Chem, 2018).
Each block holds one compound with its values, some of them ahead of it. Activity calls are given as the source filed them. The calls are words filed in the database; no cut-off is given here. *1 amine or outer side, *2 acyl side, *3 side chain or, on linkers, in order; H or OH if unused. Where a SMILES comes first, the peptide text is derived from it. [ ]: non-standard residue; d: D form. The star is where a group is joined. X4 = O=C(C1(N[*:1])C[C@@H]2CC[C@H]1C2)[*:2]; X3 = O=C(c1cc2c(s1)CN([*:1])CC2)[*:2]; X2 = C=C(Br)C[C@H](N[*:1])C(=O)[*:2]; tBuAla = CC(C)(C)C[C@H](N)C(=O)O; hLeu = CC(C)CC[C@H](N)C(=O)O; Cbz = O=C(OCc1ccccc1)*

Key:
[1] = target: T1, Adenomatous polyposis coli protein (Homo sapiens, UniProt P25054); assay: Binding affinity to APC protein (303 to 739 residues) (unknown origin) incubated for 60 mins followed by probe addition and measured after 60 mins by competitive fluorescence polarization assay
T1 sequence (P25054 whole entry, the tested form may be a part): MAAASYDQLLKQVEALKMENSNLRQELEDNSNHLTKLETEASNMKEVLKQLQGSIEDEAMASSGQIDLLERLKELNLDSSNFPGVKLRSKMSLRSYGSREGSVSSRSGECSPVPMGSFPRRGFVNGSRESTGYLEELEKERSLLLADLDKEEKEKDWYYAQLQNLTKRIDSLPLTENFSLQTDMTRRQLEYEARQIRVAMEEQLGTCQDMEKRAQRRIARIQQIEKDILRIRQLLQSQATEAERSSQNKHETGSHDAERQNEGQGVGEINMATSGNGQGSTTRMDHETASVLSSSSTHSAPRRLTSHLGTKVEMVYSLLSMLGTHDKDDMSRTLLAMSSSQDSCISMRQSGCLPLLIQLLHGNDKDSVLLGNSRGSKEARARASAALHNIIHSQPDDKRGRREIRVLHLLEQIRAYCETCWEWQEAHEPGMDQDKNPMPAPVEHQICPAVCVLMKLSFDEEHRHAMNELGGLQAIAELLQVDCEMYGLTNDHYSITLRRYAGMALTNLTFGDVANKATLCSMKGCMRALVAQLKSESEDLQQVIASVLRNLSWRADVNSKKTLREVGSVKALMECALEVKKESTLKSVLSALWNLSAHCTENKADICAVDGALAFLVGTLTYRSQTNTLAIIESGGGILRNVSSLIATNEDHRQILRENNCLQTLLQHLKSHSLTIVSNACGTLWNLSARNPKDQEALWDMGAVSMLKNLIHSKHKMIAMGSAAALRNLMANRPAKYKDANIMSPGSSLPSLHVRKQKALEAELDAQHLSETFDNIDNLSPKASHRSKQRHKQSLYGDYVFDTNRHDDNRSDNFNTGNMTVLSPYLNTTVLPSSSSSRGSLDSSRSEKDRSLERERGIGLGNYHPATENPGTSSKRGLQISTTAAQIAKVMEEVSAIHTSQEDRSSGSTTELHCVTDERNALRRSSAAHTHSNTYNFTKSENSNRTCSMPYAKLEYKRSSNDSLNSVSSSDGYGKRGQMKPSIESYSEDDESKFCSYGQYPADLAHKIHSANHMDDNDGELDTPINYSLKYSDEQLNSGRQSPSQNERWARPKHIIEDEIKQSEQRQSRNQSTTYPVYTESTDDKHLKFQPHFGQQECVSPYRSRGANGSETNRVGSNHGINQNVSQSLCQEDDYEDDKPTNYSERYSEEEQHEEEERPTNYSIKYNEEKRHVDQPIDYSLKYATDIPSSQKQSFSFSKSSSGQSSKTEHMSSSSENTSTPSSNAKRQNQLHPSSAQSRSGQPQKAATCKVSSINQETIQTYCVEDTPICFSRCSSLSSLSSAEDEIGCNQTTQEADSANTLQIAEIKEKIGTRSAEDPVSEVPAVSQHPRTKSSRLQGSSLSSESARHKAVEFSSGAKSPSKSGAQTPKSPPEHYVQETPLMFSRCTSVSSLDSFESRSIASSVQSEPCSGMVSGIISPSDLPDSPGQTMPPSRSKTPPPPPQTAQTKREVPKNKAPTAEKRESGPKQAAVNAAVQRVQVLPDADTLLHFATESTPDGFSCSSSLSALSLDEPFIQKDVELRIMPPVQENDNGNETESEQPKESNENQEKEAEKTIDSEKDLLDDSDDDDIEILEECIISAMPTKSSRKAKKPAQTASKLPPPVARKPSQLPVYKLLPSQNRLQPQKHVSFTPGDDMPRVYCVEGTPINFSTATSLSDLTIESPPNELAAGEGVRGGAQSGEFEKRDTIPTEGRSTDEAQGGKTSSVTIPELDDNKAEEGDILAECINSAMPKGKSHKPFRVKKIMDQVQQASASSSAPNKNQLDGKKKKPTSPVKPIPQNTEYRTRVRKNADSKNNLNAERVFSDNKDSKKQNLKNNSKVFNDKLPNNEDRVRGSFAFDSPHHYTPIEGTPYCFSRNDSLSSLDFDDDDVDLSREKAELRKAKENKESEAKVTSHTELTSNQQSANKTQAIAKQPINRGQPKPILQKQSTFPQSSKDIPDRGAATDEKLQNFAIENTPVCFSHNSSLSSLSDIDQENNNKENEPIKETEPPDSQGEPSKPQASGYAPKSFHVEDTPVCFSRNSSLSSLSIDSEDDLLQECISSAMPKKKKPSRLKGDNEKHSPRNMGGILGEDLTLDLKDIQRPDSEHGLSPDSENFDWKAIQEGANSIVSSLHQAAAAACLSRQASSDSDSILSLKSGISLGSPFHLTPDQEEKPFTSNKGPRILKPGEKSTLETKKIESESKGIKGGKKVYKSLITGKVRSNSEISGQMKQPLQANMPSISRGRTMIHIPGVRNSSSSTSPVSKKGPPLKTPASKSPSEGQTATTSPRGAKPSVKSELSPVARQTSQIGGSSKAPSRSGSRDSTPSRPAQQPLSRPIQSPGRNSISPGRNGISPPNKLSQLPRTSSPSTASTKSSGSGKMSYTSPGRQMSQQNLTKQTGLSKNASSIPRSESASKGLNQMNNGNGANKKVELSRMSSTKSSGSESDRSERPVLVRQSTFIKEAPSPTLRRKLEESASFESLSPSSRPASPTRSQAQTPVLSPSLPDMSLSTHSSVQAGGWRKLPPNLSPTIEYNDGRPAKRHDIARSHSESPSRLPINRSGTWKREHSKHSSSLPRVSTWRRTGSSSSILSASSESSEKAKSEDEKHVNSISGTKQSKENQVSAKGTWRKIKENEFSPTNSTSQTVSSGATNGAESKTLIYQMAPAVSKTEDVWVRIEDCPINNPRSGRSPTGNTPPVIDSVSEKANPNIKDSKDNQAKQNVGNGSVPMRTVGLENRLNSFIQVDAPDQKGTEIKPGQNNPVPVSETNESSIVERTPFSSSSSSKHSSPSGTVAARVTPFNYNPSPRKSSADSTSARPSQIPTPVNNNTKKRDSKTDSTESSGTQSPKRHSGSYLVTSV
Summary of the method: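 Peptide in DMSO preincubated with protein 60 min at room temperature with shaking; probe added, then 60 min more. Controls: blank, tracer only, complex only. IC50 from dose-response curves, mean of three independent experiments.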

[2] = target: T1, Adenomatous polyposis coli protein; assay: Binding affinity to His-tagged APC (unknown origin) assessed as association constant by surface plasmon resonance assay
Summary of the method: (§1)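 His-APC amine-coupled to a CM5 chip (EDC/NHS; protein in 50 mM Hepes, 300 mM NaCl, 1 mM EDTA, pH 7.5); BSA reference cell. Peptides injected in 0.05 M Hepes pH 7.5 at 30 µL/min; dissociation 6 min; regeneration with glycine-HCl pH 2.0. Kinetic constants fitted to a 1:1 Langmuir model.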

[3] = target: T1, Adenomatous polyposis coli protein; assay: Binding affinity to His-tagged APC (unknown origin) assessed as dissociation constant by surface plasmon resonance assay; summary of the method: as §1
[4] = target: T1, Adenomatous polyposis coli protein; assay: Binding affinity to His-tagged APC (unknown origin) assessed as residence time by surface plasmon resonance assay; summary of the method: as §1
[5] = target: T1, Adenomatous polyposis coli protein; assay: Binding affinity to His-tagged APC (unknown origin) by surface plasmon resonance assay; summary of the method: as §1
[6] = target: T1, Adenomatous polyposis coli protein; assay: Reversible binding affinity to His-tagged APC (unknown origin) by surface plasmon resonance assay; summary of the method: as §1
[7] = target: T1, Adenomatous polyposis coli protein; assay: Binding affinity to APC (unknown origin) assessed as induction of blue shifts in fluorescence for APC-compound complexes at 35 uM incubate fro 30 mins by tryptophan fluorescence measurements assay
Summary of the method: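 APC protein (5 µM) alone or with peptide at 35 µM in 50 mM Hepes pH 7.5, 300 mM NaCl, 1 mM EDTA, 50 µL. Incubated 30 min at room temperature with gentle shaking. Tryptophan excited at 280 nm; emission scanned 300–500 nm. Run in triplicate.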

[8] = target: T1, Adenomatous polyposis coli protein; assay: Binding affinity to APC (unknown origin) assessed as association constant at 30 degC by ITC method
Summary of the method: (§2)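 ITC in 50 mM HEPES pH 7.5, 300 mM NaCl, 1 mM EDTA at 30 °C. Titrations were repeated three times. Kd, ΔG, ΔH and −TΔS are averages of the three independent experiments. L/P ratio gives sites per APC.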

[9] = target: T1, Adenomatous polyposis coli protein; assay: Binding affinity to APC (unknown origin) at 30 degC by ITC method; summary of the method: as §2
[10] = target: T1, Adenomatous polyposis coli protein; assay: Binding affinity to APC (unknown origin) at 37 degC by ITC method
Summary of the method: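 ITC at 37 °C in 50 mM HEPES pH 7.5, 300 mM NaCl, 1 mM EDTA. Titrations were repeated three times.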

[11] = target: T2, APC/Asef (Homo sapiens) (UniProt P25054+Q9NR80); assay: Inhibition of Flag-APC (303 to 876 residues) (unknown origin) /HA-Asef (170 to 632 residues) (unknown origin) interaction expressed in HEK293T cell lysates at 10 uM incubated for 2 hrs by coimmunoprecipitation assay
Summary of the method: (§3)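 HEK293T cells co-transfected with Flag-APC (303–876) and HA-Asef (170–632); lysed in RIPA after 24 h and lysate cleared. Supernatant incubated with compound (2 or 10 µM) or DMSO for 2 h at 4 °C, then anti-FLAG M2 gel overnight at 4 °C. Beads washed and proteins analysed by western blot (anti-HA, anti-Flag), single experiment.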

[12] = target: T1, Adenomatous polyposis coli protein; assay: Binding affinity to APC (unknown origin) assessed as intramolecular hydrogen bond formation by 1H nuclear magnetic resonance based hydrogen-deuterium-exchange assay
[13] = target: T2, APC/Asef (Homo sapiens); assay: Inhibition of Flag-APC (303 to 876 residues) (unknown origin) /HA-Asef (170 to 632 residues) (unknown origin) interaction expressed in HEK293T cell lysates incubated for 2 hrs by coimmunoprecipitation assay; summary of the method: as §3

SMILES: C=C(Br)C[C@H](NC(=O)[C@H](CO)NC(=O)[C@H](CCC(=O)O)NC(=O)CNC(=O)[C@H](C)NC(=O)OCc1ccccc1)C(=O)N[C@@H](Cc1ccc(O)cc1)C(=O)N[C@@H](CCC(=O)O)C(N)=O (Cbz-AGES[X2]YE-NH2)
- IC50 [1]: 1820 nM

SMILES: C[C@H](NC(=O)OCc1ccccc1)C(=O)NCC(=O)N[C@@H](CCC(=O)O)C(=O)N[C@@H](CO)C(=O)NC1(C(=O)N[C@@H](Cc2ccc(O)cc2)C(=O)N[C@@H](CCC(=O)O)C(N)=O)C[C@@H]2CC[C@H]1C2 (some centres undefined) (Cbz-AGES[X4]YE-NH2)
- IC50 [1]: 128000 nM

SMILES: CC(C)C[C@H](NC(=O)[C@H](Cc1ccc(O)cc1)NC(=O)[C@H](CCC(=O)O)NC(=O)CNC(=O)[C@H](C)NC(=O)OCc1ccccc1)C(=O)N[C@@H](Cc1ccc(O)cc1)C(=O)N[C@@H](CCC(=O)O)C(N)=O (Cbz-AGEYLYE-NH2)
- IC50 [1]: 5460 nM

SMILES: C[C@H](NC(=O)OCc1ccccc1)C(=O)NCC(=O)N[C@@H](CCC(=O)O)C(=O)N1CCc2cc(C(=O)N[C@@H](Cc3ccc(O)cc3)C(=O)N[C@@H](CCC(=O)O)C(N)=O)sc2C1 (Cbz-AGE[X3]YE-NH2)
- Kd [1]: Not Active

Next, values leading:

- IC50 [1]: 1090 nM
- K [2]: 1.92 ×10⁵ /M/s
- K [3]: 8.2 ×10⁻² /s
- TIME [4]: 0.00333 h
- Kd [5]: 430 nM
- Activity [6]: Dose-dependent effect
- Activity [7]: Active
- K [8]: 4.71 ×10⁶ /M
- Kd [9]: 210 nM
- Kd [10]: 1800 nM
- inhibition [11]: Active
SMILES: CC(C)C[C@H](NC(=O)[C@H](C)NC(=O)[C@H](CCC(=O)O)NC(=O)CNC(=O)[C@H](C)NC(=O)OCc1ccccc1)C(=O)N[C@@H](Cc1ccc(O)cc1)C(=O)N[C@@H](CCC(=O)O)C(N)=O (Cbz-AGEALYE-NH2)

- IC50 [1]: 250 nM
- K [2]: 3.05 ×10⁵ /M/s
- K [3]: 6.7 ×10⁻² /s
- TIME [4]: 0.00417 h
- Kd [5]: 220 nM
- inhibition [6]: Dose-dependent effect
- Activity [12]: Active
- Activity [7]: Active
- K [8]: 8.21 ×10⁷ /M
- Kd [9]: 12 nM
- Kd [10]: 210 nM
- inhibition [13]: Dose-dependent effect
SMILES: CC(C)C[C@H](NC(=O)[C@H](CO)NC(=O)[C@H](CCC(=O)O)NC(=O)CNC(=O)[C@H](C)NC(=O)OCc1ccccc1)C(=O)N[C@@H](Cc1ccc(O)cc1)C(=O)N[C@@H](CCC(=O)O)C(N)=O (Cbz-AGESLYE-NH2)

- IC50 [1]: 840 nM
SMILES: CC(C)CC[C@H](NC(=O)[C@H](CO)NC(=O)[C@H](CCC(=O)O)NC(=O)CNC(=O)[C@H](C)NC(=O)OCc1ccccc1)C(=O)N[C@@H](Cc1ccc(O)cc1)C(=O)N[C@@H](CCC(=O)O)C(N)=O (Cbz-AGES[hLeu]YE-NH2)

- IC50 [1]: 1780 nM
SMILES: C[C@H](NC(=O)OCc1ccccc1)C(=O)NCC(=O)N[C@@H](CCC(=O)O)C(=O)N[C@@H](CO)C(=O)N[C@@H](CC(C)(C)C)C(=O)N[C@@H](Cc1ccc(O)cc1)C(=O)N[C@@H](CCC(=O)O)C(N)=O (Cbz-AGES[tBuAla]YE-NH2)
